According to ChEMBL document CHEMBL4842325, “Lanosterol 14α-demethylase (CYP51)/histone deacetylase (HDAC) dual inhibitors for treatment of Candida tropicalis and Cryptococcus neoformans infections” (Eur J Med Chem, 2021):
≈ marks a conversion by molar mass, not a printed value. Calls of active or inactive are those of the source. The rule behind the calls is not given here.

Columns and labels:
Candida tropicalis [1] = test: microbe, parasite or virus in culture; assay type: functional; details: 3890, time 48 hrs
Candida albicans [2] = test: microbe, parasite or virus in culture; assay type: functional; details: 4108
Candida tropicalis [3] = test: microbe, parasite or virus in culture; assay type: functional; details: 5008, time 48 hrs
Candida albicans [4] = test: Antifungal activity against fluconazole-sensitive Candida albicans 9770 assessed as inhibition of fungal growth; assay type: functional
Candida albicans [5] = test: Antifungal activity against fluconazole-sensitive Candida albicans 10061 assessed as inhibition of fungal growth; assay type: functional
Candida albicans [6] = test: microbe, parasite or virus in culture; assay type: functional; details: 0304103
Candida albicans [7] = test: Antifungal activity against fluconazole-sensitive Candida albicans SC5314 assessed as inhibition of fungal growth; assay type: functional
Candida albicans [8] = test: microbe, parasite or virus in culture; assay type: functional; details: 7781
Cryptococcus neoformans [9] = test: microbe, parasite or virus in culture; assay type: functional; details: H99, time 72 hrs
Cryptococcus neoformans [10] = test: Inhibition of capsule formation in Cryptococcus neoformans H99 assessed as reduction in capsule size at 50 ug/ml incubated for 24 hrs by laser scanning confocal microscopic analysis; assay type: functional; details: dose 50.0 µg/ml
Procedure, shortened: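 Exponential-phase C. neoformans H99 from YEPD resuspended in PBS at 1 × 10⁷ cells/mL. Suspension placed in wells with FBS plus DMEM and compound at several concentrations; untreated group as control. Kept 24 h at 37 °C under 10% CO₂. Cells mixed with India ink and imaged by confocal microscopy at 63×, 10 random fields. Whole-cell and cell-body diameters measured to derive capsule size.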

Cryptococcus neoformans [11] = test: Downregulation of CAP59 gene expression in Cryptococcus neoformans H99 at 2 ug/ml measured after 24 hrs by qRT-PCR analysis; assay type: functional; details: dose 2.0 µg/ml
Procedure, shortened: (§1)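 Exponential-phase C. neoformans H99 inoculated into 50 mL YPD with compound. Incubated 35 °C for 24 h, then cultures ground in liquid nitrogen for RNA isolation. Transcript levels of capsule-associated genes quantified by RT-qPCR. Three independent experiments, mean ± SD, t-test.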

Cryptococcus neoformans [12] = test: Antifungal activity against Cryptococcus neoformans H99 infected in ICR mouse model assessed as reduction in fungal burden in brain at 20 mg/kg, po administered once a day for 5 days; assay type: functional, organism-based; details: time 5.0 day
Procedure, shortened: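 Immunosuppression by intraperitoneal cyclophosphamide 24 h before infection. Infected on day 0 by intravenous 2 × 10⁵ CFU C. neoformans H99. Oral treatment once daily for 5 consecutive days, starting 24 h post infection; saline group as blank. Brains taken on day 6 and homogenized, dilutions plated on SDA at 35 °C for 48 h. Colonies counted for burden; groups compared by ANOVA.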

Cryptococcus neoformans [13] = test: Inhibition of biofilm formation in Cryptococcus neoformans H99 at 8 ug/ml incubated for 24 hrs by XTT reduction assay; assay type: functional, organism-based; details: dose 8.0 µg/ml
Candida tropicalis [14] = test: Antifungal activity against Candida tropicalis 5008 assessed as inhibition of fungal filamentation by measuring reduction in hyphae formation at 8 ug/ml incubated for 7 hrs by cell inverted imaging microscopic analysis; assay type: functional, organism-based; details: dose 8.0 µg/ml
Procedure, shortened: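 C. tropicalis 5008 grown to exponential phase in YEPD, diluted to 1 × 10⁵ CFU/mL in spider medium and dosed at several concentrations, with an untreated group for comparison. Incubated 37 °C for 7 h. Cell morphology recorded on a live-cell inverted microscope.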

Candida tropicalis [15] = test: Downregulation of CDR1 mRNA expression in Candida tropicalis 5008 at 4 ug/ml measured after 24 hrs by qRT-PCR analysis; assay type: functional; details: dose 4.0 µg/ml
Procedure, shortened: (§2)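 Exponential-phase C. tropicalis 5008 inoculated into 10 mL YPD with compound at several concentrations, DMSO as blank control. Incubated 35 °C for 24 h. Total RNA isolated on columns and reverse-transcribed. Real-time RT-PCR with ACT1 as internal control. Mean of 3 independent assays ± SD.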

Candida tropicalis [16] = test: Antifungal activity against fluconazole-resistant Candida tropicalis 5008 assessed as inhibition of cell proliferation at 32 ug/ml measured for 48 hrs by time growth curve assay; assay type: functional, organism-based; details: dose 32.0 µg/ml
Procedure, shortened: (§3)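 Exponential-phase cells from YEPD resuspended in 3 mL fresh RPMI 1640 at 1 × 10⁵ cells/mL (C. tropicalis 5008) or 1 × 10⁶ cells/mL (C. neoformans H99). Compound at several concentrations; cultures shaken at 240 rpm, 30 °C. Growth read as OD₆₃₀ at 0, 6, 12, 24, 36 and 48 h. Done in triplicate.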

Candida tropicalis [17] = test: Downregulation of MDR1 mRNA expression in Candida tropicalis 5008 at 4 ug/ml measured after 24 hrs by qRT-PCR analysis; assay type: functional; details: dose 4.0 µg/ml
Procedure, shortened: as §2

Cryptococcus neoformans [18] = test: Antifungal activity against fluconazole-sensitive Cryptococcus neoformans H99 assessed as inhibition of cell proliferation at 2 to 8 ug/ml measured for 48 hrs by time growth curve assay; assay type: functional, organism-based; details: dose 2-8 µg/ml
Procedure, shortened: as §3

Cryptococcus neoformans [19] = test: Downregulation of CAP10 gene expression in Cryptococcus neoformans H99 at 2 ug/ml measured after 24 hrs by qRT-PCR analysis; assay type: functional; details: dose 2.0 µg/ml
Procedure, shortened: as §1

Candida tropicalis [20] = test: Downregulation of ERG11 mRNA expression in Candida tropicalis 5008 at 4 ug/ml measured after 24 hrs by qRT-PCR analysis; assay type: functional; details: dose 4.0 µg/ml
Procedure, shortened: as §2

[21] = Inhibition of HDAC in Candida tropicalis 5008 using Boc-Lys(Ac)-AMC as substrate preincubated with protoplast for 12 hrs followed by incubation with substrate for 6 hrs by fluorimetric assay
Procedure, shortened: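 Whole-cell assay on C. tropicalis 5008, 100 mg wet weight of exponential-phase cells. Cell wall removed with snailase to give protoplasts, which were dispersed in PBS. Protoplasts incubated with compound at 35 °C for 12 h. Boc-Lys(Ac)-AMC then added to a final 30 µM and incubated 37 °C for 6 h. Stop solution added, 37 °C for 2 h. Fluorescence read at Ex 360/Em 460 nm and converted to HDAC inhibition rate.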

Row | SMILES | MIC80 (Candida tropicalis [1]) [µg/mL] | MIC80 (Candida albicans [2]) [µg/mL] | MIC80 (Candida tropicalis [3]) [µg/mL] | MIC80 (Candida albicans [4]) [µg/mL] | MIC80 (Candida albicans [5]) [µg/mL] | MIC80 (Candida albicans [6]) [µg/mL] | MIC80 (Candida albicans [7]) [µg/mL] | MIC80 (Candida albicans [8]) [µg/mL] | MIC80 (Cryptococcus neoformans [9]) [µg/mL] | other results
1 | O=C(NO)c1ccc(CCCCn2ncn(-c3ccc(CN4CCN(CC(O)(Cn5cncn5)c5ccc(F)cc5F)CC4)cc3)c2=O)cc1 (centres undefined) | > 64 | > 64 | > 64 | > 64 | > 64 | > 64 | > 64 | 16 (≈ 23.3 µM) | 8 (≈ 11.6 µM) | –
2 | O=C(CCCCCCOc1ccc(CN2CCN(CC(O)(Cn3cncn3)c3ccc(F)cc3F)CC2)cc1)NO (centres undefined) | 2 (≈ 3.49 µM) | 8 (≈ 14 µM) | 0.5 (≈ 0.873 µM) | 32 (≈ 55.9 µM) | 32 (≈ 55.9 µM) | 16 (≈ 27.9 µM) | 1 (≈ 1.75 µM) | 1 (≈ 1.75 µM) | 0.5 (≈ 0.873 µM) | –
3 | O=C(Cc1ccc(OCCCOc2ccc(CN3CCN(CC(O)(Cn4cncn4)c4ccc(F)cc4F)CC3)cc2)cc1)NO (centres undefined) | 2 (≈ 3.14 µM) | 32 (≈ 50.3 µM) | 32 (≈ 50.3 µM) | > 64 | > 64 | 32 (≈ 50.3 µM) | 4 (≈ 6.28 µM) | 4 (≈ 6.28 µM) | 4 (≈ 6.28 µM) | –
4 | O=C(Cc1ccc(OCCCn2ncn(-c3ccc(CN4CCN(CC(O)(Cn5cncn5)c5ccc(F)cc5F)CC4)cc3)c2=O)cc1)NO (centres undefined) | 2 (≈ 2.84 µM) | 4 (≈ 5.68 µM) | 16 (≈ 22.7 µM) | 32 (≈ 45.5 µM) | 32 (≈ 45.5 µM) | 2 (≈ 2.84 µM) | 2 (≈ 2.84 µM) | 2 (≈ 2.84 µM) | 2 (≈ 2.84 µM) | –
5 | O=C(Cc1ccc(OCCCCCN2CCN(CC(O)(Cn3cncn3)c3ccc(F)cc3F)CC2)cc1)NO (centres undefined) | 4 (≈ 7.16 µM) | > 64 | > 64 | > 64 | > 64 | > 64 | 32 (≈ 57.3 µM) | > 64 | 32 (≈ 57.3 µM) | –
6 | O=C(Cc1ccc(OCCCCN2CCN(CC(O)(Cn3cncn3)c3ccc(F)cc3F)CC2)cc1)NO (centres undefined) | 32 (≈ 58.8 µM) | > 64 | > 64 | > 64 | > 64 | 32 (≈ 58.8 µM) | > 64 | > 64 | 32 (≈ 58.8 µM) | –
7 | CCC(C)n1ncn(-c2ccc(N3CCN(c4ccc(OCC5COC(Cn6cncn6)(c6ccc(Cl)cc6Cl)O5)cc4)CC3)cc2)c1=O (centres undefined) [ITRACONAZOLE] | > 64 | > 64 | > 64 | – | – | > 64 | 0.5 (≈ 0.709 µM) | > 64 | 0.125 (≈ 0.177 µM) | –
8 | O=C(CCCCCCn1ncn(-c2ccc(CN3CCN(CC(O)(Cn4cncn4)c4ccc(F)cc4F)CC3)cc2)c1=O)NO (centres undefined) | > 64 | – | > 64 | > 64 | – | > 64 | > 64 | 32 (≈ 50 µM) | 64 (≈ 100 µM) | –
9 | O=C(CCCCCCCn1ncn(-c2ccc(CN3CCN(CC(O)(Cn4cncn4)c4ccc(F)cc4F)CC3)cc2)c1=O)NO (centres undefined) | > 64 | – | > 64 | > 64 | – | 64 (≈ 97.9 µM) | > 64 | 64 (≈ 97.9 µM) | 32 (≈ 48.9 µM) | –
10 | O=C(CCCCCOc1ccc(CN2CCN(CC(O)(Cn3cncn3)c3ccc(F)cc3F)CC2)cc1)NO (centres undefined) | 2 (≈ 3.58 µM) | 16 (≈ 28.6 µM) | 1 (≈ 1.79 µM) | 32 (≈ 57.3 µM) | > 64 | 32 (≈ 57.3 µM) | 1 (≈ 1.79 µM) | 2 (≈ 3.58 µM) | 8 (≈ 14.3 µM) | –
11 | OC(Cn1cncn1)(Cn1cncn1)c1ccc(F)cc1F [FLUCONAZOLE] | 0.5 (≈ 1.63 µM) | > 64 | > 64 | > 64 | > 64 | > 64 | 0.5 (≈ 1.63 µM) | > 64 | 2 (≈ 6.53 µM) | inhibition (Cryptococcus neoformans [10]): Active; inhibition (Cryptococcus neoformans [11]): inactive; Activity (Cryptococcus neoformans [12]): Active; inhibition (Cryptococcus neoformans [13]): Active; Activity (Candida tropicalis [14]): Active; inhibition (Candida tropicalis [15]): Active; Activity (Candida tropicalis [16]): Active; inhibition (Candida tropicalis [17]): Active; Activity (Cryptococcus neoformans [18]): Active; inhibition (Cryptococcus neoformans [19]): inactive; inhibition (Candida tropicalis [20]): Active
12 | O=C(CCCCOc1ccc(CN2CCN(CC(O)(Cn3cncn3)c3ccc(F)cc3F)CC2)cc1)NO (centres undefined) | 2 (≈ 3.67 µM) | 32 (≈ 58.8 µM) | 4 (≈ 7.34 µM) | > 64 | > 64 | 8 (≈ 14.7 µM) | 1 (≈ 1.84 µM) | 4 (≈ 7.34 µM) | 8 (≈ 14.7 µM) | –
13 | O=C(Cc1ccc(OCCCCCCN2CCN(CC(O)(Cn3cncn3)c3ccc(F)cc3F)CC2)cc1)NO (centres undefined) | 2 (≈ 3.49 µM) | 16 (≈ 27.9 µM) | 4 (≈ 6.98 µM) | 16 (≈ 27.9 µM) | 16 (≈ 27.9 µM) | 16 (≈ 27.9 µM) | 16 (≈ 27.9 µM) | 4 (≈ 6.98 µM) | 16 (≈ 27.9 µM) | –
14 | O=C(CCCOc1ccc(CN2CCN(CC(O)(Cn3cncn3)c3ccc(F)cc3F)CC2)cc1)NO (centres undefined) | 4 (≈ 7.54 µM) | 16 (≈ 30.2 µM) | 4 (≈ 7.54 µM) | > 64 | 32 (≈ 60.3 µM) | 8 (≈ 15.1 µM) | 4 (≈ 7.54 µM) | 8 (≈ 15.1 µM) | 8 (≈ 15.1 µM) | –
15 | O=C(CCCCCCC(=O)Nc1ccccc1)NO [VORINOSTAT] | – | – | – | – | – | – | – | – | – | IC50 [21]: 3.56 µM
16 | C[C@@H](c1ncncc1F)[C@](O)(Cn1cncn1)c1ccc(F)cc1F [VORICONAZOLE] | > 64 | > 64 | > 64 | – | – | > 64 | < 0.125 | > 64 | 0.0625 (≈ 0.179 µM) | –
